Laboratory results published in paper PMC2687631 (Yonsei Medical Journal, 2006).

Legend:
[1] = system: hPTH/PTHrp receptor; conditions: LLC-PK cells stably expressing a high level of the hPTH/PTHrp receptor; cited from earlier work
[2] = system: mice; conditions: cited from earlier work
[3] = system: animals and humans; conditions: cited from earlier work
[4] = system: ovariectomized rat model; assay: Femoral length and cross-sectional diameter at mid-diaphysis; assay type: in vivo, Sprague-Dawley rats; conditions: ovx rats, subcutaneous for 5 weeks; p<0.05 vs. OVX
Outline: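 Female Sprague-Dawley rats were ovariectomized at 10 weeks (sham group unoperated), left untreated for 4 weeks, then dosed daily s.c. for 5 weeks with test compound (30 nM/kg), rhPTH(1-84) (8 nM/kg) or 0.9% saline vehicle, seven per group. Left femur length (greater trochanter to intercondylar fossa) and mid-diaphysis AP/ML diameters measured by digital caliper. Means and SD; ANOVA with Bonferroni.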

PTH (1-14): N-terminal fragment 1-14 of parathyroid hormone (SVSEIQLMHNLGKH; Parathyroid hormone; UniProt P01270 32-45, looked up, fragment)
cAMP formation relative to PTH (1-34) [1]: about 10^-3 folds

PTH (1-31): PTH (1-31) fragment
Potency in stimulating bone resorption parameters vs PTH (1-34) [2]: less potent
Potency on bone formation vs PTH (1-34) [2]: as potent as PTH (1-34)

B1: PTH: parathyroid hormone, low dose, intermittently administered (protein, UniProt P01270 32-115, looked up)
Parathyroid hormone: SVSEIQLMHNLGKHLNSMERVEWLRKKLQDVHNFVALGAPLAPRDAGSQRPRKKEDNVLVESHEKSLGEADKADVNVLTKAKSQ
modifications: Parathyroid hormone
Anabolic effect / bone mass (in words) [3]: significant increase in bone mass

B2: rhPTH (1-84): recombinant human PTH (1-84), donated by the Mogam Biotechnology Research Institute (protein, UniProt P01270 32-115, looked up)
Parathyroid hormone: SVSEIQLMHNLGKHLNSMERVEWLRKKLQDVHNFVALGAPLAPRDAGSQRPRKKEDNVLVESHEKSLGEADKADVNVLTKAKSQ
modifications: Parathyroid hormone
Femoral length (in words) [4]: significantly increased length
